The values that follow come from ChEMBL document CHEMBL2440001, “Design and synthesis of novel 3,5-bis-N-(aryl/heteroaryl) carbamoyl-4-aryl-1,4-dihydropyridines as small molecule BACE-1 inhibitors” (Bioorg Med Chem, 2013).

Structures are written as SMILES. Peptide text beside a SMILES is read from it. * marks the point of attachment. X1 = C[C@H](NC[C@H](C)N*)C(=O)N[C@@H](CCC(=O)O)C(=O)N[C@@H](Cc1ccccc1)C(=O)O

Experiment [1] is filed under the species Cavia porcellus. Put plainly: Antagonist activity at calcium channel albino guinea pig ileal longitudinal smooth muscle assessed as inhibition of KCl-induced contraction. The gist of the method: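 Fasted guinea-pig ileal longitudinal smooth muscle, 2 cm segments under 0.5 g resting tension, contracted with 40 mM KCl. Compounds were added cumulatively, and relaxation was expressed as percent of control. IC30 (30% relaxation) was read graphically from the curves.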

Experiment [2] has as its target T1, Beta-secretase 1 (Homo sapiens, UniProt P56817). Put plainly: Inhibition of recombinant human BACE-1 using SEVNLDAEFK as substrate at 10 uM after 90 mins by FRET assay.
Experiment [3] deals with T1, Beta-secretase 1. In words: Inhibition of recombinant human BACE-1 using SEVNLDAEFK as substrate at 50 uM after 90 mins by FRET assay.
For experiment [4], the target named is T1, Beta-secretase 1. Put plainly: Inhibition of recombinant human BACE-1 using SEVNLDAEFK as substrate after 90 mins by FRET assay.

T1 sequence (P56817 whole entry): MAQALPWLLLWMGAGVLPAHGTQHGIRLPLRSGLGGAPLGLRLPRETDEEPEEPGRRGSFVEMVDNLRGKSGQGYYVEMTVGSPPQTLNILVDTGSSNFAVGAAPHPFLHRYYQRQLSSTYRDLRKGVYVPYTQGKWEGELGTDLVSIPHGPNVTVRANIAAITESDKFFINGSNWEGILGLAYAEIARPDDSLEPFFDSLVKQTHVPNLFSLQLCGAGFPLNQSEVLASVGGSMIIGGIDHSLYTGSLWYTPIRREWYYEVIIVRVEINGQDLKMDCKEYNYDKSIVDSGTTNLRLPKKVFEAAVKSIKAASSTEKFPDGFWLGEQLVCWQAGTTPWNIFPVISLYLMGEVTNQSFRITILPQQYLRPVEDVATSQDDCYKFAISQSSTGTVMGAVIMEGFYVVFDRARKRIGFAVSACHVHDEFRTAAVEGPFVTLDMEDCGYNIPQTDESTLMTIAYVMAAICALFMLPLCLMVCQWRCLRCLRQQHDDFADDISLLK

In general, IC30 refers to the concentration at which the effect reaches the 30% level. For `COC(=O)C1=C(C)NC(C)=C(C(=O)OC)C1c1ccccc1[N+](=O)[O-]`, in experiment [1], the IC15 amounted to 0.00202 µM and the IC30 worked out at 9.27 nM.
Broadly, the inhibition is the relative decrease from the control value, in per cent. As for `CC1=C(C(=O)Nc2nc(C)cs2)C(c2cccc([N+](=O)[O-])c2)C(C(=O)Nc2nc(C)cs2)=C(C)N1`, the inhibition in experiment [2] stood at 34.8%; in experiment [3], 70.4%.
For the compound `COc1ccc(C2C(C(=O)Nc3nc(C)cs3)=C(C)NC(C)=C2C(=O)Nc2nc(C)cs2)cc1`, the values for the inhibition in experiment [2] and in experiment [3] were 44.4% and 86.3%, respectively.
For orientation: IC50 means the point on the concentration scale where inhibition reaches its midpoint. In the case of `CC(C)C[C@H](NC(=O)[C@H](CC(N)=O)NC(=O)[C@@H](NC(=O)[C@@H](N)CCC(=O)O)C(C)C)C(=O)N[C@@H](C)CN[C@@H](C)C(=O)N[C@@H](CCC(=O)O)C(=O)N[C@@H](Cc1ccccc1)C(=O)O` (H-EVNL-X1), in experiment [4], the IC50 is 0.003 µM.
With `CC1=C(C(=O)Nc2nc3ccccc3s2)C(c2ccccc2[N+](=O)[O-])C(C(=O)Nc2nc3ccccc3s2)=C(C)N1`, the figures for the inhibition in experiment [2] and in experiment [3] were 65.6% and 87.2%, respectively. Further, in experiment [4], the IC50 stood at 4.27 µM. In experiment [1], the IC15 worked out at 6.47 ×10⁻⁷ M.
With `CC1=C(C(=O)Nc2cc(C)on2)C(c2ccc[nH]2)C(C(=O)Nc2cc(C)on2)=C(C)N1`, the inhibition in experiment [2] came out at 24.1%; in experiment [3] it was 57.4%.
Taken in the same sequence, the figures for `CC1=C(C(=O)Nc2cc(C)on2)C(c2ccc([N+](=O)[O-])cc2)C(C(=O)Nc2cc(C)on2)=C(C)N1` were 23.5% and 43%.
`CC1=C(C(=O)Nc2cc(C)on2)C(c2ccccc2[N+](=O)[O-])C(C(=O)Nc2cc(C)on2)=C(C)N1`: the inhibition in experiment [2] amounted to 12.7%; in experiment [3], 54%.
Consider `CC1=C(C(=O)Nc2cc(C)on2)C(c2cccc([N+](=O)[O-])c2)C(C(=O)Nc2cc(C)on2)=C(C)N1`, for which the inhibition in experiment [2] amounted to 11.6%.
The same measure, in the same setting: the value for `CC1=C(C(=O)Nc2nc3ccccc3s2)C(c2ccccc2)C(C(=O)Nc2nc3ccccc3s2)=C(C)N1` was 44.9%.
As for `CC1=C(C(=O)Nc2nc(C)cs2)C(c2ccco2)C(C(=O)Nc2nc(C)cs2)=C(C)N1`, the inhibition worked out at 66.4% in experiment [2] and 95.1% in experiment [3]. Also, the IC50 in experiment [4] is 6.78 µM. Also, the IC15 in experiment [1] was found to be 2.26 µM.
As to `CCOc1ccc2nc(NC(=O)C3=C(C)NC(C)=C(C(=O)Nc4nc5ccc(OCC)cc5s4)C3c3cccc([N+](=O)[O-])c3)sc2c1`, the inhibition in experiment [2] came out at 49.1%; in experiment [3], 94%.
Taken in the same sequence, the figures for `CC1=C(C(=O)Nc2nccs2)C(c2ccc([N+](=O)[O-])cc2)C(C(=O)Nc2nccs2)=C(C)N1` were 28.1% and 46.8%.
Turning to `CC1=C(C(=O)Nc2nc3ccccc3s2)C(c2ccc([N+](=O)[O-])cc2)C(C(=O)Nc2nc3ccccc3s2)=C(C)N1`, the results for the inhibition in experiment [2] and in experiment [3] were 49.8% and 90.8%, respectively.
Turning to `CC1=C(C(=O)Nc2nc3ccccc3s2)C(c2cccc([N+](=O)[O-])c2)C(C(=O)Nc2nc3ccccc3s2)=C(C)N1`, the inhibition turned out to be 49.4% in experiment [2] and 56.2% in experiment [3].
`CC1=C(C(=O)Nc2nc(C)cs2)C(c2ccc([N+](=O)[O-])cc2)C(C(=O)Nc2nc(C)cs2)=C(C)N1`: the results for the inhibition in experiment [2] and in experiment [3] were 77.2% and 88%, respectively. In addition, the IC50 in experiment [4] is 4.21 µM. The IC15 in experiment [1] stood at 4.63 µM.
For the compound `CC1=C(C(=O)Nc2nc(C)cs2)C(c2ccccc2[N+](=O)[O-])C(C(=O)Nc2nc(C)cs2)=C(C)N1`, the values for the inhibition in experiment [2] and in experiment [3] were 69.4% and 95%, respectively. Moreover, the IC50 in experiment [4] worked out at 4.66 µM. Besides, in experiment [1], the IC15 turned out to be 1.82 µM.
